Assay results from ChEMBL document CHEMBL1629638, “Pyrosequencing using the single-nucleotide polymorphism protocol for rapid determination of TEM- and SHV-type extended-spectrum beta-lactamases in clinical isolates and identification of the novel beta-lactamase genes blaSHV-48, blaSHV-105, and blaTEM-155” (2009).
≈ marks a conversion by molar mass, not a printed value.

Experiments:
Type in all cases: functional
Escherichia coli [1] = assay: Antimicrobial activity against Escherichia coli ATCC 25922 by microdilution method in presence of clavulanic acid
Outline: (§1)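 Broth microdilution MIC. Plates of serial antibiotic dilutions inoculated to 10^5 CFU/ml and incubated 18 to 22 h at 35°C in ambient air. MIC is the lowest concentration giving complete growth inhibition by unaided eye. The recombinant strains carry shotgun-cloned bla genes in pCLL2300.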

Escherichia coli [2] = assay: Antimicrobial activity against Escherichia coli DH5[alpha] isolate GC 8128 expressing bla SHV-105 gene by microdilution method in presence of clavulanic acid; outline: as §1
Escherichia coli [3] = assay: Antimicrobial activity against Escherichia coli DH5[alpha] isolate GC 7668 expressing bla SHV-48 gene by microdilution method in presence of clavulanic acid; outline: as §1
Escherichia coli [4] = assay: Antimicrobial activity against Escherichia coli DH5[alpha] isolate GC 8130 expressing bla SHV-1 gene by microdilution method in presence of clavulanic acid; outline: as §1
Escherichia coli [5] = assay: Antimicrobial activity against Escherichia coli DH5[alpha] isolate GC 8133 expressing bla […] gene by microdilution method in presence of clavulanic acid; outline: as §1
Escherichia coli [6] = assay: Antimicrobial activity against Escherichia coli DH5[alpha] by microdilution method in presence of clavulanic acid; outline: as §1
Escherichia coli [7] = assay: Antimicrobial activity against Escherichia coli DH5[alpha] isolate GC 8133 expressing bla […] gene by microdilution method
Outline: (§2)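 Recombinant strains carrying the cloned β-lactamase gene (shotgun cloned into pCLL2300, confirmed by standard sequencing) tested by broth microdilution. Serial antibiotic dilutions were inoculated to 10^5 CFU/ml and incubated 18 to 22 h at 35°C in ambient air. MIC was the lowest concentration completely inhibiting growth by unaided eye.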

Escherichia coli [8] = assay: Antimicrobial activity against Escherichia coli ATCC 25922 by microdilution method
Outline: (§3)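 Broth microdilution MIC. Plates with serial dilutions of each β-lactam inoculated to 10^5 CFU/ml, incubated 18 to 22 h at 35°C in ambient air. MIC = lowest concentration completely inhibiting growth by unaided eye. Strains carrying the novel β-lactamases are recombinants, with the genes shotgun cloned into pCLL2300.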

Escherichia coli [9] = assay: Antimicrobial activity against Escherichia coli DH5[alpha] by microdilution method; outline: as §3
Escherichia coli [10] = assay: Antimicrobial activity against Escherichia coli DH5[alpha] isolate GC 7668 expressing bla SHV-48 gene by microdilution method; outline: as §3
Escherichia coli [11] = assay: Antimicrobial activity against Escherichia coli DH5[alpha] isolate GC 8128 expressing bla SHV-105 gene by microdilution method; outline: as §2
Escherichia coli [12] = assay: Antimicrobial activity against Escherichia coli DH5[alpha] isolate GC 8130 expressing bla SHV-1 gene by microdilution method; outline: as §3
Escherichia coli [13] = assay: Antimicrobial activity against Escherichia coli DH5[alpha] isolate GC 8133 expressing bla […] gene by Etest method in presence of clavulanic acid
Escherichia coli [14] = assay: Antimicrobial activity against Escherichia coli ATCC 25922 by Etest method in presence of clavulanic acid
Escherichia coli [15] = assay: Antimicrobial activity against Escherichia coli DH5[alpha] isolate GC 7668 expressing bla SHV-48 gene by Etest method in presence of clavulanic acid
Escherichia coli [16] = assay: Antimicrobial activity against Escherichia coli DH5[alpha] isolate GC 8130 expressing bla SHV-1 gene by Etest method in presence of clavulanic acid
Escherichia coli [17] = assay: Antimicrobial activity against Escherichia coli ATCC 25922 by Etest method
Escherichia coli [18] = assay: Antimicrobial activity against Escherichia coli DH5[alpha] isolate GC 8130 expressing bla SHV-1 gene by Etest method
Escherichia coli [19] = assay: Antimicrobial activity against Escherichia coli DH5[alpha] isolate GC 8128 expressing bla SHV-105 gene by Etest method in presence of clavulanic acid
Outline: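 The blaSHV-105 gene was shotgun-cloned into vector pCLL2300, and the insert was confirmed by standard sequencing. The recombinant E. coli strain carrying it was tested against a β-lactam panel in Etest format.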

Escherichia coli [20] = assay: Antimicrobial activity against Escherichia coli DH5[alpha] by Etest method
Escherichia coli [21] = assay: Antimicrobial activity against Escherichia coli DH5[alpha] isolate GC 8128 expressing bla SHV-105 gene by Etest method
Escherichia coli [22] = assay: Antimicrobial activity against Escherichia coli DH5[alpha] by Etest method in presence of clavulanic acid
Escherichia coli [23] = assay: Antimicrobial activity against Escherichia coli DH5[alpha] isolate GC 8133 expressing bla […] gene by Etest method
Escherichia coli [24] = assay: Antimicrobial activity against Escherichia coli DH5[alpha] isolate GC 7668 expressing bla SHV-48 gene by Etest method
Escherichia coli [25] = assay: Antimicrobial activity against Escherichia coli ATCC 25922 by microdilution method in presence of Tazobactam; outline: as §1
Escherichia coli [26] = assay: Antimicrobial activity against Escherichia coli DH5[alpha] by microdilution method in presence of Tazobactam; outline: as §1
Escherichia coli [27] = assay: Antimicrobial activity against Escherichia coli DH5[alpha] isolate GC 8130 expressing bla SHV-1 gene by microdilution method in presence of Tazobactam; outline: as §1
Escherichia coli [28] = assay: Antimicrobial activity against Escherichia coli DH5[alpha] isolate GC 8133 expressing bla […] gene by microdilution method in presence of Tazobactam; outline: as §1
Escherichia coli [29] = assay: Antimicrobial activity against Escherichia coli DH5[alpha] isolate GC 8128 expressing bla SHV-105 gene by microdilution method in presence of Tazobactam; outline: as §1
Escherichia coli [30] = assay: Antimicrobial activity against Escherichia coli DH5[alpha] isolate GC 7668 expressing bla SHV-48 gene by microdilution method in presence of Tazobactam; outline: as §1

SMILES	MIC (Escherichia coli [7]) [µg/mL]	MIC (Escherichia coli [8]) [µg/mL]	MIC (Escherichia coli [9]) [µg/mL]	MIC (Escherichia coli [10]) [µg/mL]	MIC (Escherichia coli [11]) [µg/mL]	MIC (Escherichia coli [12]) [µg/mL]	other results
CC1(C)S[C@@H]2[C@H](NC(=O)[C@H](N)c3ccc(O)cc3)C(=O)N2[C@H]1C(=O)O [AMOXICILLIN]							MIC (Escherichia coli [1]): 8 µg/mL; MIC (Escherichia coli [2]): 16 µg/mL; MIC (Escherichia coli [3]): 32 µg/mL; MIC (Escherichia coli [4]): 16 µg/mL; MIC (Escherichia coli [5]): 32 µg/mL; MIC (Escherichia coli [6]): 8 µg/mL
CC1(C)S[C@@H]2[C@H](NC(=O)[C@H](N)c3ccccc3)C(=O)N2[C@H]1C(=O)O [AMPICILLIN]	> 128	4 (≈ 11.4 µM)	8 (≈ 22.9 µM)	> 128	> 128	> 128	
C[C@H]1[C@H](NC(=O)/C(=N\OC(C)(C)C(=O)O)c2csc(N)n2)C(=O)N1S(=O)(=O)O [AZTREONAM]	> 128	0.25 (≈ 0.574 µM)	≤ 0.125	0.5 (≈ 1.15 µM)	> 128	0.25 (≈ 0.574 µM)	
CO/N=C(\C(=O)N[C@@H]1C(=O)N2C(C(=O)[O-])=C(C[N+]3(C)CCCC3)CS[C@H]12)c1csc(N)n1 [CEFEPIME]	128 (≈ 266 µM)	≤ 0.125	≤ 0.125	0.5 (≈ 1.04 µM)	16 (≈ 33.3 µM)		
CO/N=C(\C(=O)N[C@@H]1C(=O)N2C(C(=O)O)=C(COC(C)=O)CS[C@H]12)c1csc(N)n1 [CEFOTAXIME]	32 (≈ 70.3 µM)	≤ 0.125	≤ 0.125	≤ 0.125	128 (≈ 281 µM)	≤ 0.125	MIC (Escherichia coli [13]): 0.023 µg/mL; MIC (Escherichia coli [14]): 0.047 µg/mL; MIC (Escherichia coli [15]): 0.023 µg/mL; MIC (Escherichia coli [16]): 0.023 µg/mL; MIC (Escherichia coli [17]): < 0.25 µg/mL; MIC (Escherichia coli [18]): < 0.25 µg/mL; MIC (Escherichia coli [19]): 0.032 µg/mL; MIC (Escherichia coli [20]): < 0.25 µg/mL; MIC (Escherichia coli [21]): > 16 µg/mL; MIC (Escherichia coli [22]): 0.023 µg/mL; MIC (Escherichia coli [23]): 2 µg/mL (≈ 4.39 µM); MIC (Escherichia coli [24]): < 0.25 µg/mL
CO[C@@]1(NC(=O)Cc2cccs2)C(=O)N2C(C(=O)O)=C(COC(N)=O)CS[C@@H]21 [CEFOXITIN]	8 (≈ 18.7 µM)	4 (≈ 9.36 µM)	8 (≈ 18.7 µM)	4 (≈ 9.36 µM)	8 (≈ 18.7 µM)	16 (≈ 37.4 µM)	
CC(C)(O/N=C(\C(=O)N[C@@H]1C(=O)N2C(C(=O)[O-])=C(C[n+]3ccccc3)CS[C@H]12)c1csc(N)n1)C(=O)O [CEFTAZIDIME]	> 128	0.25 (≈ 0.457 µM)	0.25 (≈ 0.457 µM)	1 (≈ 1.83 µM)	> 128	0.5 (≈ 0.915 µM)	MIC (Escherichia coli [13]): 0.5 µg/mL; MIC (Escherichia coli [14]): 0.125 µg/mL; MIC (Escherichia coli [15]): 0.125 µg/mL; MIC (Escherichia coli [16]): 0.125 µg/mL; MIC (Escherichia coli [17]): < 0.5 µg/mL; MIC (Escherichia coli [18]): < 0.5 µg/mL; MIC (Escherichia coli [19]): 0.25 µg/mL; MIC (Escherichia coli [20]): < 0.5 µg/mL; MIC (Escherichia coli [21]): > 32 µg/mL; MIC (Escherichia coli [22]): 0.094 µg/mL; MIC (Escherichia coli [23]): > 32 µg/mL; MIC (Escherichia coli [24]): < 0.5 µg/mL
CO/N=C(\C(=O)N[C@@H]1C(=O)N2C(C(=O)O)=C(COC(N)=O)CS[C@H]12)c1ccco1 [CEFUROXIME]	64 (≈ 151 µM)	≤ 0.125	≤ 0.125	≤ 0.125	128 (≈ 302 µM)	0.25 (≈ 0.589 µM)	
C[C@@H](O)[C@H]1C(=O)N2C(C(=O)O)=C(SCCNC=N)C[C@H]12 [IMIPENEM ANHYDROUS]	0.25 (≈ 0.835 µM)	≤ 0.125	0.25 (≈ 0.835 µM)	0.25 (≈ 0.835 µM)			
CCN1CCN(C(=O)N[C@@H](C(=O)N[C@@H]2C(=O)N3[C@@H]2SC(C)(C)[C@@H]3C(=O)O)c2ccccc2)C(=O)C1=O [PIPERACILLIN]	> 128	2 (≈ 3.86 µM)	0.5 (≈ 0.966 µM)	> 128	> 128	64 (≈ 124 µM)	MIC (Escherichia coli [25]): 2 µg/mL; MIC (Escherichia coli [26]): 0.5 µg/mL; MIC (Escherichia coli [27]): 1 µg/mL; MIC (Escherichia coli [28]): 2 µg/mL; MIC (Escherichia coli [29]): 1 µg/mL; MIC (Escherichia coli [30]): > 128 µg/mL
